CHOP inhibitor: CHOP inhibition in unfolded protein response. CHO-K1 CHOP-promoter luciferase, tunicamycin-induced, 15-18 h. inhibition, % at 10 µM. hit rate 3.8% among 220,000. AID 2732;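 active = compounds that reduced the stress-induced luciferase reporter signal by more than about 70% of percent inhibition, limit read from the data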;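 also: 0% = tunicamycin plus vehicle and 100% = wells without tunicamycin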
aDG glyco act: alpha-DG glycosylation activation | Pro5-aDG cells, alpha-DG glycosylation AlphaScreen (IIH6); 0% Pro5, 100% B10-LARGE cell signal | activation, % at 10 µM | hit rate 0.22% among 360,000 | AID 624168;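 active = activation of at least 8% versus controls, or a plate z-score of at least 8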;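 also: Pro5 are CHO cells carrying HIG-tagged alpha-DG that lacks glycosylation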
MPTP block: inhibitors of mitochondrial permeability transition pore; isolated mouse mitochondria, Ca2+ swelling absorbance, 30 min; inhibition, % at 10 µM; hit rate 1.4% among 360,000;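 active = inhibition of 50% or more, scaled per plate between neutral and stimulator controls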;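 also: 0% = DMSO wells given calcium and 100% = 1 mM EGTA wells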
CHOP UPR activ: apoptotic UPR (CHOP) activation; CHO-CHOP luciferase reporter, luminescence; percent of tunicamycin response over DMSO baseline; activation, % at 10 µM; hit rate 0.34% among 330,000;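 active = at 10 µM dose, activation of 40% or more, normalized to positive control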;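 also: 100% = tunicamycin at 10 µg/mL and 0% = DMSO alone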
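System: CHO-CHOP luciferase reporter cell line | Buffer or medium: F12 medium containing 10% fetal bovine serum | Doses: One dose, 10 µM in 0.5% DMSO | Times: 6 h compound exposure at 37 °C after overnight seeding | Signal: Luciferase luminescence | Read-out: % activation vs tunicamycin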
GRIN3A LBD mod: modulators (binders) of human NR3A ligand-binding domain | NR3A LBD differential scanning fluorimetry, Tm shift; 0% = protein alone, 100% = glycine-bound protein | Tm shift relative to glycine control, % at 25 µM | hit rate 2.5% among 340,000 | AID 1259313;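 active = melting temperature shift of at least 10% of the positive control shift, at one fixed dose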
UPR XBP1 act: activators of adaptive arm of unfolded protein response (XBP1); AID 463104; CHO-XBP1 luciferase reporter, IRE1-XBP1 UPR activation, luminescence; percent of tunicamycin response, DMSO as zero; hit rate 0.33% among 330,000; activation, % at 20 µM;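 active = versus positive control, 20 µM dose yields 30% or more activation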;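 also: 100% = tunicamycin at 10 µg/mL and 0% = DMSO only wells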
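Assay system: IRE1-XBP1 luciferase reporter CHO line. Input: 1000 cells/well. Buffer or medium: F12 with 10% serum. Doses: 20 µM, 1% DMSO. Times: overnight seeding at 37 °C, 6 h compound treatment at 37 °C. Technique: Steady-Glo luciferase glow luminescence, 10 min after reagent addition.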
UPR CHOP confirm: confirmation of apoptotic unfolded protein response (CHOP) activators; hit rate 64% among 1,000; activation, % at 10 µM; CHO-CHOP cells, CHOP-luciferase reporter luminescence; percent of tunicamycin response, DMSO as zero; shares compounds with CHOP UPR activ; in the data active = activation above about 33%;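 also: 0% = DMSO wells and 100% = tunicamycin 10 µg/mL wells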
* marks the source's active call; other numbers are inactive results; . = no result given. The list is not random: actives were taken first. Their share in the collection is about 5.6%.

SMILES	CHOP inhibitor	aDG glyco act	MPTP block	CHOP UPR activ	GRIN3A LBD mod	UPR XBP1 act	UPR CHOP confirm
O=C(Nc1nccs1)c1cccc(N2C(=O)c3cccc4c([N+](=O)[O-])ccc(c34)C2=O)c1	-33.0	-0.2	-3.9	85.2*	-1.0	13.7	121.9*
CC1CCC/C=C/C(=O)c2c(O)cc(O)cc2CC(=O)O1 (stereo not given)	43.6	1.2	-0.7	54.8*	-1.8	-6.3	90.9*
N#Cc1c(NCCN)nc(NCc2ccccc2)c2c1CCN(Cc1ccccc1)C2	.	-0.5	3.2	.	-0.6	.	.
c1ccc(CN2CCN(c3nc(-c4ccccn4)nc4ccccc34)CC2)cc1	-24.0	-0.1	-1.4	82.5*	0.9	12.8	4.4
[O-][n+]1c(/C=C/c2ccccc2)ccc2ccccc21	.	0.1	0.0	126.7*	18.7*	2.5	-4.6
CCN(CC(=O)Nc1c(F)cccc1F)C(=O)c1ccc2c(c1)C(=O)N(c1ccccc1C)C2=O	.	-0.1	-1.1	.	.	.	.
COc1ccc(C(C)NC(=O)Nc2ccc(C(C)=O)cc2)cc1OC (stereo not given)	.	0.1	2.6	-0.5	6.3	-4.0	.
Cc1ccc(OCCCCN2CCCCC2)c(C)c1	.	0.1	-0.8	1.6	0.3	-4.7	.
Oc1ccc(CN2CCN(c3ccccc3)CC2)c2cccnc12	35.3	0.0	0.1	67.2*	-19.9	16.1	50.1*
CCCCNC(=S)NC(=O)c1ccc([N+](=O)[O-])cc1	13.0	0.4	-1.6	5.3	0.4	-0.9	.
COc1ccc(C(=O)COC(=O)c2sccc2C)cc1OC	.	0.4	1.1	7.2	2.5	5.5	.
O=C(N/N=C/c1ccc(O)c(O)c1)c1cc(-c2ccccc2)nc2ccccc12	.	0.0	9.7	98.6*	4.7	33.6*	25.2
O=C(c1ccc2c(c1)OCO2)N1CCN(c2ccc(C(F)(F)F)cn2)CC1	22.2	-0.1	-1.0	6.4	-3.1	-2.6	.
Cc1ccccc1S(=O)(=O)N(C)C[C@@H]1OCc2cn(nn2)CCCC(=O)N([C@H](C)CO)C[C@H]1C	.	-0.1	-0.4	.	.	.	.
C/C(=N\NC(=O)c1ccncc1)c1cc2ccccc2o1	9.2	-0.5	1.1	115.2*	-3.6	1.7	0.8
O=C(NCc1cccnc1)/C(=C\c1ccc(-c2ccc(Br)cc2)o1)S(=O)(=O)c1ccccc1	105.5*	-0.3	-4.3	83.3*	-11.5	-4.9	51.7*
COc1ccc(N2C(=O)C(Cl)=C(Oc3cccc(OC)c3)C2=O)cc1	106.1*	-0.5	0.6	93.9*	-3.3	-5.5	31.2
C[C@@H]1CN([C@@H](C)CO)C(=O)c2cc(Br)cnc2O[C@H]1CN(C)C(=O)Nc1ccc(F)cc1	.	-0.2	-0.4	.	.	.	.
Cn1nnnc1Sc1ncnc2scc(-c3ccc([N+](=O)[O-])cc3)c12	.	-0.4	-0.2	92.6*	13.5*	-4.3	104.7*
O=C(COn1nnc2ccccc21)N1CCN(Cc2ccccc2)CC1	6.2	0.1	-1.4	0.9	-2.3	-3.5	.
NC(=O)c1ccc(C(F)(F)F)n(Cc2ccc(F)c(F)c2)c1=O	31.5	-0.2	1.8	1.1	-2.7	0.3	.
C=CCn1nc(C(=O)N2CCOCC2)cc1-c1sc(NC(=O)c2ccccc2)nc1C	.	0.2	1.5	.	.	.	.
Cc1ccc2nc(Cl)c3nnnn3c2c1	105.1*	-0.4	2.7	139.2*	0.7	-7.3	-6.5
CSCCC(NS(=O)(=O)c1ccccc1F)C(=O)N1CCCCCC1 (stereo not given)	.	0.0	0.4	1.5	1.2	-0.1	.
CCN1CCN(Cc2c(O)ccc3c2O/C(=C\C=C\c2ccccc2)C3=O)CC1	-53.4	-0.4	-1.1	153.6*	-6.6	-1.9	0.8
SMILES	CHOP inhibitor	aDG glyco act	MPTP block	CHOP UPR activ	GRIN3A LBD mod	UPR XBP1 act	UPR CHOP confirm
O=c1c(-c2ccco2)nc2ccccc2n1C(c1ccccc1)c1nc2ccccc2[nH]1 (stereo not given)	.	0.1	-0.7	.	.	.	.
C/C(=N\NC(=O)c1cc(-c2cccs2)nc2ccccc12)c1ccccn1	50.2	-0.5	-0.5	247.7*	-12.1	5.6	197.9*
COc1ccc(CC2=CC(=O)c3ccccc3C2=O)cc1	.	-0.2	-0.2	187.1*	1.2	-7.1	190.9*
COc1ccc(CCn2c(C)cc(C(=O)CCl)c2C)cc1OC	-145.6	0.9	-0.2	78.6*	1.1	-0.4	122.1*
O=C(c1ccccc1Cc1ccccc1)N1CCN(S(=O)(=O)c2ccccc2Br)CC1	.	-0.1	0.6	0.9	1.4	-4.0	.
CC(=O)OCC(=O)Nc1ccc(C(C)=O)cc1	-10.3	0.0	-0.9	-2.3	3.3	-1.3	.
CCOC(=O)C(=Cc1ccc(-n2cncn2)cc1)C(=O)OCC	10.5	0.7	0.4	118.8*	-2.2	-3.5	92.8*
Cc1csc(NC(=O)CSc2nnc(-c3ccc(Cl)cc3)n2N)n1	26.6	-0.2	-2.1	0.7	-11.3	-3.4	.
CCOC(=O)C1=CCC(c2ccc(Cl)cc2)N(S(=O)(=O)c2ccc(C)cc2)C1 (stereo not given)	.	0.0	0.6	.	.	.	.
COC(=O)Cc1[nH]n(-c2ccccc2)c(=O)c1C(C)=Nc1ccccc1	-31.6	0.4	-1.4	3.5	-1.9	-1.6	.
CCC(C)N1CC(O)=C(c2nc3ccccc3[nH]2)C1=N (stereo not given)	-23.3	0.1	-1.5	1.4	7.2	4.0	.
Cc1cccnc1Nc1nc(-c2ccccn2)cs1	-78.7	-0.9	-2.2	450.8*	-6.7	10.9	470.8*
Cc1cc(SCC(=O)N/N=C/c2ccc(O)c(O)c2)nc2ccccc12	.	0.1	1.1	107.6*	5.9	58.6*	42.0*
Cc1cc(C(=O)CN2C(=O)NC(c3ccccc3)(c3ccccc3)C2=O)c(C)n1Cc1ccccc1	32.4	-0.1	0.5	-3.6	-1.3	-10.7	.
COc1cccc(NC(=O)CSc2nc(C3CC3)nc3ccccc23)c1	.	0.1	-1.3	2.2	-0.8	-3.6	.
CC(C)c1ccc(/C=C/C(=O)n2nnc3ccccc32)cc1	-34.3	0.2	-1.6	68.7*	1.7	1.8	17.0
C/C(=N\OCc1ccc(C#N)cc1)c1ccc(S(=O)(=O)N(C)C)cc1	.	0.1	0.8	40.9*	-1.1	3.9	5.9
Cc1ccc(NC(=O)c2ccccc2O)cc1	13.6	-0.1	0.7	1.8	-5.8	-6.8	.
c1ccc(-c2nc(N3CCCCCC3)c3ccccc3n2)nc1	.	-0.3	-1.2	82.3*	-6.0	0.3	30.8
CN(C)Cc1c(O)ccc2c1O/C(=C\C=C\c1ccccc1)C2=O	5.1	0.1	2.0	96.5*	-1.2	-3.5	-0.5
O=C(C[n+]1cc(Br)cc2ccccc21)c1ccc(Br)cc1	.	-0.2	0.9	2.3	0.0	-4.5	.
CCOc1ccc(OCc2ccc(C(=O)N/N=C(\C)c3ccccn3)cc2)cc1	52.6	-0.4	-2.2	.	-0.5	.	.
CCOC(=O)c1c(O)c2cc(Cl)ccc2n(CC)c1=O	-1.1	0.0	0.9	-0.3	0.5	0.2	.

Bioassay records (PubChem BioAssay)
